Source: ChEMBL document CHEMBL1137411, “Development of small-molecule cyclin D1-ablative agents” (J Med Chem, 2006)
Active and inactive are the calls of the source. The calls are words filed in the database; no cut-off is given here.

Columns and labels:
MCF7 [1] = assay: Repression of cyclinD1 level in MCF7 cells after 72 hrs; type: functional, cell-based; conditions: Homo sapiens, MCF7, 72 h
How it was run: (§1)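 MCF-7 cells exposed for 72 h in 5% FBS-supplemented medium over 2.5-7.5 µM. Lysates were run on 10% SDS-PAGE and immunoblotted for cyclin D1 with ECL detection. Band intensity was quantified by densitometry, normalized to β-actin and expressed relative to DMSO control (100%).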

MCF7 [2] = assay: Repression of cyclinD1 level in MCF7 cells at 5 uM relative to control; type: functional, Homo sapiens; how it was run: as §1
MCF7 [3] = assay: Repression of cyclinD1 level in MCF7 cells at 7.5 uM relative to control; type: functional, Homo sapiens; how it was run: as §1
MCF7 [4] = assay: Repression of cyclinD1 level in MCF7 cells at 2.5 uM relative to control; type: functional, Homo sapiens; how it was run: as §1
MCF7 [5] = assay: Antiproliferative activity against MCF7 cells by MTT assay; type: functional, cell-based; conditions: Homo sapiens
How it was run: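 MCF-7 cells seeded in DMEM/Ham's F-12 with 10% FBS for 24 h, then exposed to test agents in DMSO (final 0.1%) in 5% FBS medium. Vehicle controls got matching DMSO. Medium replaced with 0.5 mM MTT in 10% FBS RPMI 1640 for 2 h at 37 °C, and reduced dye solubilized in DMSO. Six replicates.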

MCF7 [6] = assay: Repression of cyclinD1 level in MCF7 cells at 10 uM; type: functional, cell-based; conditions: Homo sapiens

IC50 (MCF7 [1]) | IC50 (MCF7 [5]) | Structure (SMILES) | Activity (MCF7 [2]) | Activity (MCF7 [3]) | Activity (MCF7 [4]) | Activity (MCF7 [6])
6 µM |  | CCCCOc1c(C)c(C)c2c(c1C)CCC(C)(COc1ccc(/C=C3\SC(=O)NC3=O)cc1C(F)(F)F)O2 (stereo not given) |  |  |  | 
 |  | Cc1c(C)c2c(c(C)c1OC(=O)CCC(=O)O)CCC(C)(COc1ccc(/C=C3\SC(=O)NC3=O)cc1)O2 (stereo not given) | 98% | 76% | 115% | 
 |  | C=CCOc1c(C)c(C)c2c(c1C)CCC(C)(COc1cccc(/C=C3\SC(=O)NC3=O)c1)O2 (stereo not given) | 92% | 75% | 84% | 
 | 55 µM | Cc1c(C)c2c(c(C)c1O)CCC(C)(COc1ccc(/C=C3\SC(=O)NC3=O)cc1)O2 (stereo not given) |  |  |  | 
 |  | COc1cc(/C=C2\SC(=O)NC2=O)ccc1OCC1(C)CCc2c(C)c(OCC=C(C)C)c(C)c(C)c2O1 (stereo not given) | 78% | 54% | 95% | 
 |  | CC(C)=CCOc1c(C)c(C)c2c(c1C)CCC(C)(COc1ccc(/C=C3\SC(=O)NC3=O)cc1Br)O2 (stereo not given) | 84% | 53% | 96% | 
 |  | C=CCOc1c(C)c(C)c2c(c1C)CCC(C)(COc1ccc(/C=C3\SC(=O)NC3=O)cc1Br)O2 (stereo not given) | 98% | 105% | 102% | 
 | 5 µM | C=CCOc1c(C)c(C)c2c(c1C)CC[C@@](C)(COc1ccc(/C=C3\SC(=O)NC3=O)cc1OC)O2 |  |  |  | 
 |  | Cc1c(C)c2c(c(C)c1OCc1ccccc1)CCC(C)(COc1ccc(/C=C3\SC(=O)NC3=O)cc1)O2 (stereo not given) | 42% | 12% | 85% | 
 |  | Cc1c(C)c2c(c(C)c1OC/C=C/c1ccccc1)CCC(C)(COc1ccc(/C=C3\SC(=O)NC3=O)cc1)O2 (stereo not given) | 65% | 43% | 92% | 
 |  | C=CCOc1c(C)c(C)c2c(c1C)CCC(C)(COc1ccc(/C=C3\SC(=O)NC3=O)cc1C)O2 (stereo not given) | 24% | 8% | 84% | 
9 µM |  | CCCCOc1c(C)c(C)c2c(c1C)CCC(C)(COc1ccc(CC3SC(=O)NC3=O)cc1C(F)(F)F)O2 (stereo not given) |  |  |  | 
2.5 µM |  | C=CCOc1c(C)c(C)c2c(c1C)CCC(C)(COc1ccc(/C=C3\SC(=O)NC3=O)cc1OC)O2 (stereo not given) | 5% | 1% | 34% | 
 |  | CC(C)=CCOc1c(C)c(C)c2c(c1C)CCC(C)(COc1ccc(/C=C3\SC(=O)NC3=O)cc1)O2 (stereo not given) | 21% | 5% | 76% | 
 |  | CC(C)=CCOc1c(C)c(C)c2c(c1C)CCC(C)(COc1ccc(/C=C3\SC(=O)NC3=O)cc1C)O2 (stereo not given) | 56% | 27% | 89% | 
 |  | C=CCOc1c(C)c(C)c2c(c1C)CC[C@](C)(COc1ccc(/C=C3\SC(=O)NC3=O)cc1OC)O2 |  |  |  | Active
 |  | CC(C)=CCOc1c(C)c(C)c2c(c1C)CCC(C)(COc1ccc(/C=C3\SC(=O)NC3=O)cc1-c1ccc(F)cc1)O2 (stereo not given) | 92% | 85% | 87% | 
 |  | CC(C)=CCOc1c(C)c(C)c2c(c1C)CCC(C)(COc1ccc(/C=C3\SC(=O)NC3=O)cc1F)O2 (stereo not given) | 87% | 64% | 95% | 
 |  | CCOc1cc(/C=C2\SC(=O)NC2=O)ccc1OCC1(C)CCc2c(C)c(OCC=C(C)C)c(C)c(C)c2O1 (stereo not given) | 84% | 54% | 107% | 
 |  | C=CCOc1c(C)c(C)c2c(c1C)CCC(C)(COc1ccc(/C=C3\SC(=O)NC3=O)cc1OCC)O2 (stereo not given) | 87% | 75% | 107% | 
> 5 µM |  | C=CCOc1c(C)c(C)c2c(c1C)CCC(C)(COc1ccc(/C=C3\SC(=O)NC3=O)cc1)O2 (stereo not given) | 42% | 2% | 45% | 
